Laboratory results as given in ChEMBL document CHEMBL1152859, “The novel phosphoramidate derivatives of NSAID 3-hydroxypropylamides: synthesis, cytostatic and antiviral activity evaluations” (Eur J Med Chem, 2009).
Active and inactive are the calls of the source. The calls are words filed in the database; no cut-off is given here.

Key:
[1] = test system: L1210; assay: Cytostatic activity against mouse L1210 cells after 48 hrs by MTT assay; format: functional, cell-based; settings: L1210, 48 h
[2] = Cytostatic activity against human Molt4/C8 cells after 72 hrs by MTT assay; format: functional, cell-based; settings: MOLT-4, 72 h
[3] = test system: CCRF-CEM; assay: Cytostatic activity against human CEM cells after 72 hrs by MTT assay; format: functional, cell-based
[4] = test system: HeLa; assay: Cytostatic activity against human HeLa cells after 72 hrs by MTT assay; format: functional, cell-based
How it was run: (§1)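 Monolayer cells were grown in DMEM with 10% FBS, 2 mM L-glutamine, penicillin and streptomycin at 37 °C under 5% CO2. They were seeded on day 0 at 1 × 10⁴ to 3 × 10⁴ cells/ml and exposed to five 10-fold dilutions (10⁻⁸ to 10⁻⁴ M) for 72 h, with a solvent control. Read-out was MTT. Quadruplicates in three experiments (WI 38: one experiment). IC50 by linear regression of percentage-of-growth.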

[5] = test system: MIA PaCa-2; assay: Cytostatic activity against human MIAPaCa2 cells after 72 hrs by MTT assay; format: functional, cell-based; settings: MIA PaCa-2, 72 h; how it was run: as §1
[6] = test system: SW-620; assay: Cytostatic activity against human SW620 cells after 72 hrs by MTT assay; format: functional, cell-based; settings: SW-620, 72 h; how it was run: as §1
[7] = test system: MCF7; assay: Cytostatic activity against human MCF7 cells after 72 hrs by MTT assay; format: functional, cell-based; settings: MCF7, 72 h; how it was run: as §1
[8] = test system: NCI-H460; assay: Cytostatic activity against human H460 cells after 72 hrs by MTT assay; format: functional, cell-based; settings: NCI-H460, 72 h; how it was run: as §1
[9] = Cytostatic activity against human WI38 cells after 72 hrs by MTT assay; format: ADME, cell-based; settings: WI-38, 72 h; how it was run: as §1
[10] = test system: Human immunodeficiency virus 1; assay: Antiviral activity against HIV1 3B infected in human CEM cells assessed as inhibition of virus-induced cytopathicity; format: functional, organism-based; settings: CCRF-CEM
[11] = test system: Human immunodeficiency virus 2; assay: Antiviral activity against HIV2 ROD infected in human CEM cells assessed as inhibition of virus-induced cytopathicity; format: functional, organism-based; settings: CCRF-CEM
[12] = test system: Human alphaherpesvirus 1; assay: Antiviral activity against Herpes simplex virus 1 infected in HEL cells assessed as inhibition of virus-induced cytopathicity; format: functional, organism-based
[13] = test system: Human alphaherpesvirus 2; assay: Antiviral activity against Herpes simplex virus 2 infected in HEL cells assessed as inhibition of virus-induced cytopathicity; format: functional, organism-based
[14] = test system: Vaccinia virus; assay: Antiviral activity against Vaccinia virus infected in HEL cells assessed as inhibition of virus-induced cytopathicity; format: functional, organism-based; settings: Orthopoxvirus vaccinia
How it was run: (§2)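 Cell cultures were exposed for 2 h to 100 CCID50 of virus, and residual virus was then removed. Infected cells were further incubated with medium containing varying compound concentrations for 3 days at 37 °C. Virus-induced cytopathogenicity was scored microscopically. EC50 is the concentration giving a 50% reduction of cytopathogenicity.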

[15] = test system: Human alphaherpesvirus 3; assay: Antiviral activity against Varicella-Zoster virus infected in HEL cells assessed as inhibition of virus-induced cytopathicity; format: functional, organism-based
[16] = test system: Cytomegalovirus; assay: Antiviral activity against Cytomegalovirus infected in HEL cells assessed as inhibition of virus-induced cytopathicity; format: functional, organism-based
How it was run: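 Confluent HEL fibroblasts were infected with CMV strains Davis and AD-169 at 100 PFU per well for 2 h, then virus was removed. Graded concentrations were added in duplicate and cultures kept 7 days at 37 °C. Cytopathogenicity was scored microscopically after ethanol fixation and Giemsa staining. EC50 is the 50% reduction.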

[17] = test system: Vesicular stomatitis virus; assay: Antiviral activity against Vesicular stomatitis virus infected in HEL cells assessed as inhibition of virus-induced cytopathicity; format: functional, organism-based; how it was run: as §2
[18] = test system: Human respirovirus 3; assay: Antiviral activity against Parainfluenza-3 virus infected in african green monkey Vero cells assessed as inhibition of virus-induced cytopathicity; format: functional, organism-based
How it was run: (§3)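 Cells were infected with 100 CCID50 of virus for 2 h, then residual virus was removed. Medium with graded compound concentrations was added and cultures were kept 3 days at 37 °C. Cytopathogenicity was scored microscopically. EC50 is the concentration reducing virus-induced cytopathogenicity by 50%.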

[19] = test system: Mammalian orthoreovirus 1; assay: Antiviral activity against Reovirus 1 infected in african green monkey Vero cells assessed as inhibition of virus-induced cytopathicity; format: functional, organism-based; how it was run: as §3
[20] = test system: Sindbis virus; assay: Antiviral activity against Sindbis virus infected in african green monkey Vero cells assessed as inhibition of virus-induced cytopathicity; format: functional, organism-based; how it was run: as §3
[21] = test system: Coxsackievirus B4; assay: Antiviral activity against Coxsackievirus B4 infected in african green monkey Vero cells assessed as inhibition of virus-induced cytopathicity; format: functional, organism-based; how it was run: as §3
[22] = test system: Punta Toro virus; assay: Antiviral activity against Punta Toro virus infected in african green monkey Vero cells assessed as inhibition of virus-induced cytopathicity; format: functional, organism-based; how it was run: as §3
[23] = test system: Respiratory syncytial virus; assay: Antiviral activity against Respiratory syncytial virus infected in human HeLa cells assessed as inhibition of virus-induced cytopathicity; format: functional, organism-based; how it was run: as §3
[24] = test system: Vesicular stomatitis virus; assay: Antiviral activity against Vesicular stomatitis virus infected in human HeLa cells assessed as inhibition of virus-induced cytopathicity; format: functional, organism-based; how it was run: as §2
[25] = test system: Coxsackievirus B4; assay: Antiviral activity against Coxsackievirus B4 infected in human HeLa cells assessed as inhibition of virus-induced cytopathicity; format: functional, organism-based; how it was run: as §3

COC(=O)[C@H](C)NP(=O)(OCCCNC(=O)Cc1ccccc1Nc1c(Cl)cccc1Cl)Oc1ccc(Cl)cc1 (stereo not given in full)
IC50 [1]: 13 µM
IC50 [2]: 9.7 µM
IC50 [3]: 22 µM
IC50 [4]: 16 µM
IC50 [5]: 16 µM
IC50 [6]: 16 µM
IC50 [7]: 9 µM
IC50 [8]: 17 µM
IC50 [9]: 18 µM
Activity [10]: inactive
Activity [11]: inactive
Activity [12]: inactive
Activity [13]: inactive
Activity [14]: inactive
Activity [15]: inactive
Activity [16]: inactive
Activity [17]: inactive
Activity [18]: inactive
Activity [19]: inactive
Activity [20]: inactive
Activity [21]: inactive
Activity [22]: inactive
Activity [23]: inactive
Activity [24]: inactive
Activity [25]: inactive

COC(=O)[C@H](C)NP(=O)(OCCCNC(=O)C(C)c1ccc(CC(C)C)cc1)Oc1ccc(Cl)cc1 (stereo not given in full)
IC50 [1]: 64 µM
IC50 [2]: 48 µM
IC50 [3]: 90 µM
IC50 [4]: 15 µM
IC50 [5]: 13 µM
IC50 [6]: 21 µM
IC50 [7]: 14 µM
IC50 [8]: 19 µM
IC50 [9]: 21 µM
Activity [10]: inactive
Activity [11]: inactive
Activity [12]: inactive
Activity [13]: inactive
Activity [14]: inactive
Activity [15]: inactive
Activity [16]: inactive
Activity [17]: inactive
Activity [18]: inactive
Activity [19]: inactive
Activity [20]: inactive
Activity [21]: inactive
Activity [22]: inactive
Activity [23]: inactive
Activity [24]: inactive
Activity [25]: inactive

COC(=O)[C@H](C)NP(=O)(OCCCNC(=O)C(C)c1cccc(Oc2ccccc2)c1)Oc1ccc(Cl)cc1 (stereo not given in full)
IC50 [1]: 24 µM
IC50 [2]: 39 µM
IC50 [3]: 38 µM
IC50 [4]: 6 µM
IC50 [5]: 5 µM
IC50 [6]: 7 µM
IC50 [7]: 12 µM
IC50 [8]: 13 µM
IC50 [9]: 20 µM
Activity [10]: inactive
Activity [11]: inactive
Activity [12]: inactive
Activity [13]: inactive
Activity [14]: inactive
Activity [15]: inactive
Activity [16]: inactive
Activity [17]: inactive
Activity [18]: inactive
Activity [19]: inactive
Activity [20]: inactive
Activity [21]: inactive
Activity [22]: inactive
Activity [23]: inactive
Activity [24]: inactive
Activity [25]: inactive

COC(=O)[C@H](C)NP(=O)(OCCCNC(=O)C(C)c1cccc(C(=O)c2ccccc2)c1)Oc1ccc(Cl)cc1 (stereo not given in full)
IC50 [1]: 44 µM
IC50 [2]: 40 µM
IC50 [3]: 40 µM
IC50 [4]: 19 µM
IC50 [5]: 14 µM
IC50 [6]: 17 µM
IC50 [7]: 14 µM
IC50 [8]: 18 µM
IC50 [9]: 30 µM
Activity [10]: inactive
Activity [11]: inactive
Activity [12]: inactive
Activity [13]: inactive
Activity [14]: inactive
Activity [15]: inactive
Activity [16]: inactive
Activity [17]: inactive
Activity [18]: inactive
Activity [19]: inactive
Activity [20]: inactive
Activity [21]: inactive
Activity [22]: inactive
Activity [23]: inactive
Activity [24]: inactive
Activity [25]: inactive
